Molecules are shown by their SMILES. Square brackets hold non-standard residues; d marks the D form. Peptide text beside a SMILES is read from it. Bounds are passed on as bounds.

Assay type in all cases: cell-based
In experiment [1] the target is T1, Somatostatin receptor type 4 (Homo sapiens, UniProt P31391). Put plainly: In vitro inhibition of radioligand binding to human somatostatin receptor (hsst4) expressed in CHO-K1 cells. In short, it runs like this:
(§1)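 Membranes from CHO-K1 clones stably expressing the hsst subtype (pCMV, G418-selected), washed in 50 mM Tris-HCl. Stopped by PEI-treated GF/C filtration. Specific binding was defined against 1000 nM SRIF-14.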

Experiment [2] has as its target T1, Somatostatin receptor type 4. Put plainly: In vitro inhibition of radioligand binding to human somatostatin receptor (hsst4) expressed in CHO cells. Put shortly: (§2)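 Competition binding on cell or membrane homogenates in 10 mM HEPES pH 7.5 with 0.5% BSA, 5 mM MgCl2 and 5 μg/mL bacitracin, 1 h at room temperature. Nonspecific binding with 1 μM SRIF14. Gamma counting, triplicates, nonlinear regression, reported as pKD.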

Experiment [3] deals with T2, Somatostatin receptor type 5 (Homo sapiens, UniProt P35346). Nature of the experiment: In vitro inhibition of radioligand binding to human Somatostatin receptor type 5 expressed in CHO-K1 cells. In short, it runs like this:
as §1

In experiment [4] the target is T3, Somatostatin receptor type 2 (Homo sapiens, UniProt P30874). Put plainly: In vitro inhibition of radioligand binding to human somatostatin receptor (hsst2) expressed in CHO cells. In short, it runs like this: as §2
Experiment [5] addresses T4, Somatostatin receptor type 1 (Homo sapiens, UniProt P30872). Put plainly: In vitro inhibition of radioligand binding to human somatostatin receptor (hsst1) expressed in CHO-K1 cells. Put shortly:
as §1

The target in experiment [6] is T5, Somatostatin receptor type 3 (Homo sapiens, UniProt P32745). Nature of the experiment: In vitro inhibition of radioligand binding to human somatostatin receptor (hsst3) expressed in CHO cells. Put shortly:
as §2

Experiment [7] addresses T3, Somatostatin receptor type 2. Put plainly: In vitro inhibition of radioligand binding to human somatostatin receptor (hsst2) expressed in CHO-K1 cells. Put shortly:
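hsst2 stably expressed in CHO-K1 cells; washed membranes were used. Radioligand was 0.05 nM [125I]MK-678, incubated 90 min at 25 °C in 50 mM HEPES pH 7.4 buffer with BSA, MgCl2 and protease inhibitors. Filtered on PEI-soaked GF/C filters. Specific binding was defined against 1000 nM MK-678.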

The target in experiment [8] is T5, Somatostatin receptor type 3. Nature of the experiment: In vitro inhibition of radioligand binding to human somatostatin receptor (hsst3) expressed in CHO-K1 cells. Put shortly: as §1
The target in experiment [9] is T2, Somatostatin receptor type 5. Put plainly: In vitro inhibition of radioligand binding to human Somatostatin receptor type 5 expressed in CCL-39 cells. In short, it runs like this:
as §2

Experiment [10] has as its target T4, Somatostatin receptor type 1. Put plainly: In vitro inhibition of radioligand binding to human somatostatin receptor (hsst1) expressed in hSF6 cells. In short, it runs like this:
as §2

T5 sequence (P32745 whole entry): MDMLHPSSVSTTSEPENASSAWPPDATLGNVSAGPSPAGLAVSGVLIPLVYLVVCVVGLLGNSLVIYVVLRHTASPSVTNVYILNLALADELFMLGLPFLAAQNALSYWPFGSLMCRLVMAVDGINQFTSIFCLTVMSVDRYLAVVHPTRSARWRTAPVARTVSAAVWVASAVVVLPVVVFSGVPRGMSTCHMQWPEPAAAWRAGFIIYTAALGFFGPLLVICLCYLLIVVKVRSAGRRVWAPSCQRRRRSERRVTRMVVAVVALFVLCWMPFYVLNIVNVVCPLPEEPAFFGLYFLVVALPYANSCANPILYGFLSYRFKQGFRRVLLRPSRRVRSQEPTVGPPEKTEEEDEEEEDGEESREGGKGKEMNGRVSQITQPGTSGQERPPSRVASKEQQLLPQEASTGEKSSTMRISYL
T3 sequence (P30874 whole entry): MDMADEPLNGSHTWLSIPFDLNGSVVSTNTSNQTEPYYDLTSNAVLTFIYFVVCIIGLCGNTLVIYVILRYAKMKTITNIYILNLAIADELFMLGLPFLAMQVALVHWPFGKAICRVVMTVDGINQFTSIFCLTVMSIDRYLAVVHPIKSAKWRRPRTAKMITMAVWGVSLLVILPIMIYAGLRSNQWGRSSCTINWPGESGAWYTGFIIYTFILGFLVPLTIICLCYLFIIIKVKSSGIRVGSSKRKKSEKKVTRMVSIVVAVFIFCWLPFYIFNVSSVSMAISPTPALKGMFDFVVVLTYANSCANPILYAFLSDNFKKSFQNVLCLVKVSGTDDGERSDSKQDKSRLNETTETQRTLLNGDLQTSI
T2 sequence (P35346 whole entry): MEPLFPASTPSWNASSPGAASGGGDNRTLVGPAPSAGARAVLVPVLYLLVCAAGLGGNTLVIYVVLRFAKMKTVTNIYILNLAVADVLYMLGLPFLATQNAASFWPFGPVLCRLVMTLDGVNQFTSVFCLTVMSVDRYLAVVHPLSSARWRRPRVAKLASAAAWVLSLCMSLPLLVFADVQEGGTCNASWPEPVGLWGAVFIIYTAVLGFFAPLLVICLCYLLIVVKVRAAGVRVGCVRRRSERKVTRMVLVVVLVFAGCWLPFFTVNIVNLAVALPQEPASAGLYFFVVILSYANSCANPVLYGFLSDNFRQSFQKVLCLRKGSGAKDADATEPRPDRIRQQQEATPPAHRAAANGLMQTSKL
T4 sequence (P30872 whole entry): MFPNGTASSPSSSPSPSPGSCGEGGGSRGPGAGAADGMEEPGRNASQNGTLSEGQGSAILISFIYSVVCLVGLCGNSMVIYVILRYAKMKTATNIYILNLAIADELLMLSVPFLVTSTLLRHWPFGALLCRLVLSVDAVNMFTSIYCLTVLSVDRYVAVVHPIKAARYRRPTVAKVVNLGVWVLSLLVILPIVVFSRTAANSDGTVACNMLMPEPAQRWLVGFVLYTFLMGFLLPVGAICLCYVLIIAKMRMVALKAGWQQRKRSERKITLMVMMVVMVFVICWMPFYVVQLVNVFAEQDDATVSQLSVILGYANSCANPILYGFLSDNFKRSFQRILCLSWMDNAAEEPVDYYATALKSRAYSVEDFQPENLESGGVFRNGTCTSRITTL
T1 sequence (P31391 whole entry): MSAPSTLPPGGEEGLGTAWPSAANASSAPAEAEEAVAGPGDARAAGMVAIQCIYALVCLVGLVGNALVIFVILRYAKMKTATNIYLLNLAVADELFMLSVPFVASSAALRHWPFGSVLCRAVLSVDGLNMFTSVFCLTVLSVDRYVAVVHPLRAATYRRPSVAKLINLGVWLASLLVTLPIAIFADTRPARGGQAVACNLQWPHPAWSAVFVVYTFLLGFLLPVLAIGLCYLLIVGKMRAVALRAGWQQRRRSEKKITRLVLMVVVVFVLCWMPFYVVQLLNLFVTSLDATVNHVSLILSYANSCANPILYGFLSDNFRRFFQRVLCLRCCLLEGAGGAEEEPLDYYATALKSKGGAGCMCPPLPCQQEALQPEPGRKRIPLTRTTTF

Turning to `C[C@@H](O)[C@@H]1NC(=O)[C@H](CCCCN)NC(=O)[C@@H](Cc2c[nH]c3ccccc23)NC(=O)[C@H](Cc2ccccc2)NC(=O)CN([C@@H](C)c2ccccc2)C(=O)[C@H](Cc2ccccc2)NC1=O`, the inhibition constant Ki in experiment [1] (cho-k1) is 987 nM; in experiment [3] (cho-k1), 87 nM; in [5] (cho-k1), over 1000 nM; in [7] (cho-k1) it was 29.5 nM; in experiment [8] (cho-k1), 797 nM. The dissociation constant (Kd) was 2630 nM in experiment [2] (cho); 6.17 nM in [4] (cho); 339 nM in experiment [6] (cho); 115 nM in [9] (ccl-39); 13200 nM in experiment [10].
For `C[C@H](c1ccccc1)N1CC(=O)N[C@@H](Cc2ccccc2)C(=O)N[C@H](Cc2c[nH]c3ccccc23)C(=O)N[C@@H](CCCCN)C(=O)N[C@@H]([C@@H](C)O)C(=O)N[C@@H](Cc2ccccc2)C1=O`, the inhibitory constant (Ki) is over 1000 nM in [1] (cho-k1); 33.5 nM in experiment [3] (cho-k1); over 1000 nM in experiment [5] (cho-k1); 2.33 nM in experiment [7] (cho-k1); 425 nM in [8] (cho-k1). Moreover, the Kd in [2] (cho) was determined as 4170 nM; in [4] (cho), 2.04 nM; in experiment [6] (cho), 407 nM; in experiment [9] (ccl-39), 288 nM; in [10] it was 3550 nM.
As for `C[C@@H](O)[C@@H]1NC(=O)[C@H](CCCCN)NC(=O)[C@@H](Cc2c[nH]c3ccccc23)NC(=O)[C@H](Cc2ccccc2)NC(=O)[C@@H]2CCCN2C(=O)[C@H](Cc2ccccc2)NC1=O` (cyclo(PF[dW]KTF)), the Ki in experiment [1] was over 1000 nM; in experiment [3] it was 25 nM; in experiment [5] it was over 1000 nM; in experiment [7], 5.1 nM; in [8], 129 nM. In addition, the Kd turned out to be 8910 nM in [2]; 0.76 nM in [4]; 525 nM in [6]; 7.6 nM in experiment [9]; 4570 nM in [10].
For `C[C@@H](O)[C@@H]1NC(=O)[C@H](CCCCN)NC(=O)[C@@H](Cc2c[nH]c3ccccc23)NC(=O)[C@H](Cc2ccccc2)NC(=O)CN(Cc2ccccc2)C(=O)[C@H](Cc2ccccc2)NC1=O`, the inhibition constant (Ki) in [1] (cho-k1) was over 1000 nM; in [3] (cho-k1), 101 nM; in experiment [5] (cho-k1), over 1000 nM; in [7] (cho-k1), 6.98 nM; in experiment [8] (cho-k1) it was 253 nM. For the same compound, the equilibrium dissociation constant (Kd) is 4680 nM in experiment [2] (cho); 2.95 nM in experiment [4] (cho); 282 nM in experiment [6] (cho); 69 nM in experiment [9] (ccl-39); 7080 nM in experiment [10].

These data come from ChEMBL document CHEMBL1131287, “Design, synthesis, and biological activities of potent and selective somatostatin analogues incorporating novel peptoid residues” (J Med Chem, 1998).
